We go through 17 molecules from ChEMBL document CHEMBL2396576, “Identification of 1,6-dihydropyrazolo[4,3-c]carbazoles and 3,6-dihydropyrazolo[3,4-c]carbazoles as new Pim kinase inhibitors” (Bioorg Med Chem, 2013).

pIC50: −log10 of the molar value.

One experiment relates to LNCaP. In words: Antiproliferative activity against human LNCAP cells assessed as cell growth inhibition at 10 uM after 72 hrs by MTS assay. Type of experiment: functional. The following applies: read-out: GI. The essentials:
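LNCaP cells grown in RPMI 1640 with 10% FCS at 37 °C, 5% CO2, seeded at 5000 per well. After 24 h, compound in DMSO (1% final) added at 10 µM for 72 h; DMSO controls. Viable cells by MTS absorbance at 490 nm; percent proliferation inhibition.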

In experiment [1] the test system is PC-3. In words: Antiproliferative activity against human PC3 cells assessed as cell growth inhibition after 72 hrs by MTS assay. Type of experiment: functional, cell-based. The following applies: PC-3, 72 h. In general terms: Tetrazolium dyes change colour on reduction, which living cells bring about.
Experiment [2] concerns PC-3. In words: Antiproliferative activity against human PC3 cells assessed as cell growth inhibition at 10 uM after 72 hrs by MTS assay. Type of experiment: functional. The following applies: PC-3, 72 h, read-out: GI. The procedure, abridged:
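PC3 cells kept in RPMI 1640 plus 10% FCS (37 °C, 5% CO2) and plated at 2500 per well. Compound added 24 h later at 10 µM in DMSO (1% final), 72 h exposure, vehicle controls. MTS read at 490 nm; percent inhibition of proliferation.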

The target in experiment [3] is T1, Serine/threonine-protein kinase pim-3 (Homo sapiens, UniProt Q86V86). In words: Inhibition of human PIM3 assessed as residual activity using RSRHSSYPAGT as substrate at 1 uM after 30 mins.
The target of experiment [4] is T1, Serine/threonine-protein kinase pim-3. In words: Inhibition of human PIM3 assessed as residual activity using RSRHSSYPAGT as substrate at 10 uM after 30 mins.
In experiment [5] the target is Serine/threonine-protein kinase pim-2 (Homo sapiens) (UniProt Q9P1W9). In words: Inhibition of human PIM2 assessed as residual activity using RSRHSSYPAGT as substrate at 1 uM after 30 mins.
Chain of Serine/threonine-protein kinase pim-2 (Homo sapiens) (Q9P1W9 whole entry, looked up): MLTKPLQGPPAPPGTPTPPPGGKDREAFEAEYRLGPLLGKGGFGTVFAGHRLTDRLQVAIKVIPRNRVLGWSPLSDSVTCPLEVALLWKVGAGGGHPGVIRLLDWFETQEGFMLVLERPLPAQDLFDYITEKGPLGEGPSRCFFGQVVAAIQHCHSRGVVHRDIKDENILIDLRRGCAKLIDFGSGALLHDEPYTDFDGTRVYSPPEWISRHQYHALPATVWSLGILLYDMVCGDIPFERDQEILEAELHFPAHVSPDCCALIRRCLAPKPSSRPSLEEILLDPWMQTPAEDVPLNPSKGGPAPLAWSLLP
Experiment [6] has the same target. In words: Inhibition of human PIM2 assessed as residual activity using RSRHSSYPAGT as substrate at 10 uM after 30 mins.
Experiment [7] concerns the target T2, Serine/threonine-protein kinase pim-1 (Homo sapiens, UniProt P11309). In words: Inhibition of human PIM1 assessed as residual activity using RSRHSSYPAGT as substrate at 1 uM after 30 mins.
Target sequence in this assay (P11309 whole entry, looked up): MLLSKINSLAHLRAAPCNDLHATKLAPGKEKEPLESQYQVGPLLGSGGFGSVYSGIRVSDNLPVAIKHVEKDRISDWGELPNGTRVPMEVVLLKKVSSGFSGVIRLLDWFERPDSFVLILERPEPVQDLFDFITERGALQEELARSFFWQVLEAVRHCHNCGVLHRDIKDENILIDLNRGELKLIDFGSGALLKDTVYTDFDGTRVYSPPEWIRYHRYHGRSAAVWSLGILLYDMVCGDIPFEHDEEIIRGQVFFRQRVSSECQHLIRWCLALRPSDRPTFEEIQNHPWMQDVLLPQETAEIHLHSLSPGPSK
In experiment [8] the target is T2, Serine/threonine-protein kinase pim-1. In words: Inhibition of human PIM1 assessed as residual activity using RSRHSSYPAGT as substrate at 10 uM after 30 mins.
Target sequence in this assay (P11309 whole entry, looked up): as above
Experiment [9] concerns the target T1, Serine/threonine-protein kinase pim-3. In words: Inhibition of human PIM3 using RSRHSSYPAGT as substrate after 30 mins.
Experiment [10] concerns the target T2, Serine/threonine-protein kinase pim-1. In words: Inhibition of human PIM1 using RSRHSSYPAGT as substrate after 30 mins.
Target sequence in this assay (P11309 whole entry): as the sequence (P11309 whole entry, looked up) above

Turning to `COc1ccc2[nH]c3c([N+](=O)[O-])cc4[nH]ncc4c3c2c1`, the inhibition of growth at 10 µM came to 27% with LNCaP and 74% in the experiment with PC-3 [2]. Besides, the pIC50 (usually the IC50 on a negative log10 scale, so that one unit is a factor of ten) with PC-3 [1] was 5.64. Besides, the Activity worked out at 21% in experiment [3]; 11% in [4]; 54% in experiment [5]; 35% in experiment [6]; 29% in [7]; 13% in [8].
`COc1ccc2[nH]c3c(N)cc4[nH]ncc4c3c2c1`: the inhibition of growth at 10 µM in the experiment with LNCaP amounted to 39%; in the experiment with PC-3 [2], 46%. Also, the Activity in experiment [3] is 51%; in experiment [4], 16%; in [5], 123%; in experiment [6], 54%; in experiment [7], 70%; in experiment [8], 23%.
`O=[N+]([O-])c1cc2cn[nH]c2c2c1[nH]c1ccccc12`: the figures for the inhibition of growth at 10 µM in the experiment on LNCaP and in the experiment with PC-3 [2] were 45% and 59%, respectively. Besides, the Activity in experiment [3] turned out to be 22%; in experiment [4], 16%; in [5], 76%; in experiment [6], 46%; in experiment [7], 44%; in [8], 26%.
As to `O=[N+]([O-])c1cc2[nH]ncc2c2c1[nH]c1ccc(Cl)cc12`, the inhibition of growth at 10 µM in the experiment on LNCaP is 0%; with PC-3 [2], 50%. In addition, the pIC50 in experiment [9] was 6.64; in experiment [10] it was 6.70. The Activity in [3] turned out to be 26%; in experiment [4], 19%; in experiment [5], 57%; in experiment [6] it was 54%; in experiment [7], 48%; in experiment [8], 39%.
Turning to `COc1ccc2[nH]c3c([N+](=O)[O-])cc4c[nH]nc4c3c2c1`, the pIC50 is 6.96 in experiment [9] and 6.66 in [10].
Regarding `COc1ccc2[nH]c3c(N)cc4cn[nH]c4c3c2c1`, the figures for the inhibition of growth at 10 µM in the experiment on LNCaP and in the experiment with PC-3 [2] were 8% and 28%, respectively. Also, the pIC50 in experiment [9] was 6.15. For the same molecule, the Activity in experiment [3] was 46%; in [4], 14%; in experiment [5] it was 120%; in [6], 70%; in [7] it was 93%; in [8] it was 43%.
With `Nc1cc2[nH]ncc2c2c1[nH]c1ccc(Cl)cc12`, the inhibition of growth at 10 µM in the experiment with LNCaP worked out at 27%; in the experiment with PC-3 [2], 45%. Moreover, the figures for the pIC50 in [9] and in experiment [10] were 6.96 and 5.96, respectively. Further, the Activity in experiment [3] turned out to be 28%; in experiment [4], 7%; in experiment [5] it was 107%; in experiment [6], 34%; in [7] it was 45%; in experiment [8], 8%.
`O=[N+]([O-])c1cc2[nH]ncc2c2c1[nH]c1ccccc12`: the inhibition of growth at 10 µM is 38% in the experiment with LNCaP and 85% with PC-3 [2]. Moreover, the pIC50 with PC-3 [1] is 5.52. In addition, the Activity in experiment [3] was 28%; in experiment [4], 17%; in experiment [5] it was 49%; in experiment [6], 38%; in [7], 14%; in experiment [8] it was 15%.
`Nc1cc2cn[nH]c2c2c1[nH]c1ccccc12`: the values for the inhibition of growth at 10 µM with LNCaP and with PC-3 [2] were 28% and 31%, respectively. In addition, the Activity in experiment [3] was 63%; in experiment [4], 20%; in [5] it was 116%; in experiment [6], 78%; in experiment [7], 98%; in [8] it was 54%.
With `COc1ccc2[nH]c3c([N+](=O)[O-])cc4n[nH]cc4c3c2c1`, the pIC50 in [9] was 6.96; in experiment [10] it was 6.82.
Take `Nc1cc2cn[nH]c2c2c1[nH]c1ccc(Cl)cc12`: the inhibition of growth at 10 µM with LNCaP is 35%; in the experiment with PC-3 [2], 43%. Moreover, the Activity was determined as 55% in experiment [3]; 14% in experiment [4]; 115% in [5]; 79% in experiment [6]; 85% in experiment [7]; 29% in experiment [8].
On to `O=[N+]([O-])c1cc2n[nH]cc2c2c1[nH]c1ccccc12`, for which the results for the pIC50 in experiment [9] and in [10] were 7.00 and 7.40, respectively.
Take `Nc1cc2[nH]ncc2c2c1[nH]c1ccccc12`: the inhibition of growth at 10 µM in the experiment with LNCaP and in the experiment on PC-3 [2] was 56% in each case. Further, the Activity was determined as 66% in [3]; 20% in experiment [4]; 96% in [5]; 71% in [6]; 61% in [7]; 16% in [8].
In the case of `COc1ccc2[nH]c3c(N)cc4n[nH]cc4c3c2c1`, in experiment [9], the pIC50 is 6.22.
With `COc1ccc2[nH]c3c([N+](=O)[O-])cc4cn[nH]c4c3c2c1`, the inhibition of growth at 10 µM in the experiment with LNCaP worked out at 19%; in the experiment with PC-3 [2] it was 29%. Moreover, the Activity came to 28% in experiment [3]; 23% in [4]; 77% in experiment [5]; 72% in experiment [6]; 41% in experiment [7]; 39% in [8].
Take `O=[N+]([O-])c1cc2c[nH]nc2c2c1[nH]c1ccccc12`: the results for the pIC50 in [9] and in [10] were 6.68 and 6.40, respectively.
Take `O=[N+]([O-])c1cc2cn[nH]c2c2c1[nH]c1ccc(Cl)cc12`: the inhibition of growth at 10 µM was determined as 28% in the experiment on LNCaP and 51% in the experiment on PC-3 [2]. For the same molecule, in experiment [9], the pIC50 is 7.05. The Activity was determined as 50% in [3]; 38% in experiment [4]; 90% in experiment [5]; 93% in experiment [6]; 69% in experiment [7]; 60% in experiment [8].
